In ChEMBL document CHEMBL1148384, “Design and synthesis of peptidomimetic protein farnesyltransferase inhibitors as anti-Trypanosoma brucei agents” (J Med Chem, 2004):

Key:
NIH3T3 [1] = assay: Effective dose against murine 3T3 fibroblasts cells; assay type: functional; conditions: Mus musculus, read-out: ED50 (the source's name)
Summary of the method: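 Murine 3T3 fibroblasts were grown in RPMI 1640 with 10% FBS and held 72 h with compound at 37 °C, 5% CO2.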

[2] = system: Trypanosoma brucei brucei; assay: Effective dose required to inhibit the growth of Trypanosoma brucei; assay type: functional; conditions: read-out: ED50 (the source's name)
Summary of the method: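 Bloodstream-form strain 427 was grown in HMI-9 with 10% FBS at 37 °C, 5% CO2. Cells were seeded at 1 × 10^4 trypomastigotes/well in triplicate, with serial dilutions from 20 mM DMSO stocks. Growth was read with Alamar Blue at 48 h, pentamidine served as positive control, and ED50 was fitted from the curves.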

[3] = system: Trypanosoma brucei rhodesiense; assay: Effective dose required to inhibit the growth of Trypanosoma brucei rhodesiense; assay type: functional; conditions: read-out: ED50 (the source's name)
Summary of the method: (§1)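 Bloodstream-form trypomastigotes of strain STIB 900 were grown in HMI-18 with nonessential amino acids, glucose and 15% heat-inactivated FCS at 37 °C, 5% CO2. Compounds were given as serial dilutions, in triplicate, from 1 × 10^4 cells/well. Cultures ran 72 h before Alamar Blue read-out, and ED50 was fitted.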

[4] = target: protein farnesyltransferase (Trypanosoma brucei); assay: Inhibition of Trypanosoma brucei protein farnesyltransferase
[5] = system: protein farnesyltransferase (Trypanosoma brucei); assay: Inhibition of against Trypanosoma brucei protein farnesyltransferase at 50 nM concentration
[6] = system: Trypanosoma brucei rhodesiense; assay: Dose required to inhibit growth of Trypanosoma brucei rhodesiense; 14->60 uM; assay type: functional; conditions: read-out: ED50 (the source's name); summary of the method: as §1
[7] = target: protein farnesyltransferase (Trypanosoma brucei); assay: Inhibition of Trypanosoma brucei protein farnesyltransferase at 50 nM
[8] = target: Protein farnesyltransferase (Homo sapiens, UniProt P49354+P49356); assay: Inhibition of mammalian protein farnesyltransferase; assay type: protein-complex assay
NIH3T3 [9] = assay: Dose required to block Ras farnesylation in mouse 3T3 fibroblasts; assay type: functional; conditions: read-out: ED50 (the source's name)

| Compound | EC50 (NIH3T3 [1]) | EC50 [2] | EC50 [3] | IC50 [4] | inhibition [5] | EC50 [6] | IC50 [7] | IC50 [8] | EC50 (NIH3T3 [9]) |
| --- | --- | --- | --- | --- | --- | --- | --- | --- | --- |
| CSCC[C@H](NC(=O)c1ccc(NC(=O)Cc2cncn2C)cc1-c1ccccc1C)C(=O)O | > 25000 nM | > 25000 nM | > 60000 nM | 6.6 nM | 83.2% |  |  |  |  |
| CSCC[C@H](NC(=O)c1ccc(NCc2cncn2Cc2ccc(-c3ccccc3)cc2)cc1-c1ccccc1)C(=O)O |  | > 10000 nM |  |  | 85.6% | > 60000 nM | 8 nM |  |  |
| CSCC[C@H](NC(=O)c1ccc(CNCc2c[nH]cn2)cc1-c1ccccc1C)C(=O)O | > 25000 nM | 1000 nM | 200 nM | 1.8 nM | 96.1% |  |  | 0.86 nM | 20 nM |
